Assay results reported in ChEMBL document CHEMBL5136969, “A niclosamide-tobramycin hybrid adjuvant potentiates cefiderocol against P. aeruginosa” (2021).
The source made the active and inactive calls.

Key:
Acinetobacter baumannii [1] = experiment: Potentiation of moxifloxacin-induced antibiotic activity against Acinetobacter baumannii ATCC 17978 assessed as MIC fold reduction at 8 ug/ml after 18 hrs by microbroth dilution method; type: functional; conditions: dose 8 µg/ml
Outline: (§1)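 Adjuvant held at a fixed 8 μg/mL while the antibiotic was 2-fold serially diluted in Mueller-Hinton broth (MHB), per CLSI microbroth dilution. Overnight cultures were adjusted in saline to 0.5 McFarland, then diluted 1:50 in MHB to about 5 × 10^5 CFU/mL final, and incubated 18 h at 37 °C. MIC was the lowest concentration with no visible turbidity, confirmed at 590 nm. Fold potentiation = MIC alone / MIC with adjuvant.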

Pseudomonas aeruginosa [2] = experiment: Potentiation of niclosamide-induced antibiotic activity against Pseudomonas aeruginosa PAO1 assessed as MIC fold reduction at 8 ug/ml after 18 hrs by microbroth dilution method; type: functional; conditions: dose 8 µg/ml
Escherichia coli [3] = experiment: Potentiation of niclosamide-induced antibiotic activity against Escherichia coli ATCC 25922 assessed as MIC fold reduction at 8 ug/ml after 18 hrs by microbroth dilution method; type: functional; conditions: dose 8 µg/ml
Pseudomonas aeruginosa [4] = experiment: Potentiation of piperacilin-induced antibiotic activity against Pseudomonas aeruginosa PAO1 assessed as MIC fold reduction at 8 ug/ml after 18 hrs by microbroth dilution method; type: functional; conditions: dose 8 µg/ml
Acinetobacter baumannii [5] = experiment: Potentiation of piperacilin-induced antibiotic activity against Acinetobacter baumannii ATCC 17978 assessed as MIC fold reduction at 8 ug/ml after 18 hrs by microbroth dilution method; type: functional; conditions: dose 8 µg/ml
Escherichia coli [6] = experiment: Potentiation of cefotaxime-induced antibiotic activity against Escherichia coli ATCC 25922 assessed as MIC fold reduction at 8 ug/ml after 18 hrs by microbroth dilution method; type: functional; conditions: dose 8 µg/ml
Outline: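 Initial screen in MHB using a fixed 8 μg mL−1 of adjuvant combined with each antibiotic under 2-fold dilution. Broth microdilution used about 5 × 10^5 CFU/mL at 37 °C for 18 h, with visible turbidity read and confirmed at 590 nm. Fold-potentiation = antibiotic MIC alone ÷ antibiotic MIC with adjuvant.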

Acinetobacter baumannii [7] = experiment: Potentiation of ceftazidime-induced antibiotic activity against Acinetobacter baumannii ATCC 17978 assessed as MIC fold reduction at 8 ug/ml after 18 hrs by microbroth dilution method; type: functional; conditions: dose 8 µg/ml; outline: as §1
Escherichia coli [8] = experiment: Potentiation of ceftolozane-induced antibiotic activity against Escherichia coli ATCC 25922 assessed as MIC fold reduction at 8 ug/ml after 18 hrs by microbroth dilution method; type: functional; conditions: dose 8 µg/ml; outline: as §1
Acinetobacter baumannii [9] = experiment: Potentiation of doxycycline-induced antibiotic activity against Acinetobacter baumannii ATCC 17978 assessed as MIC fold reduction at 8 ug/ml after 18 hrs by microbroth dilution method; type: functional; conditions: dose 8 µg/ml; outline: as §1
Acinetobacter baumannii [10] = experiment: Potentiation of erythromycin-induced antibiotic activity against Acinetobacter baumannii ATCC 17978 assessed as MIC fold reduction at 8 ug/ml after 18 hrs by microbroth dilution method; type: functional; conditions: dose 8 µg/ml; outline: as §1
Acinetobacter baumannii [11] = experiment: Potentiation of fosfomycin-induced antibiotic activity against Acinetobacter baumannii ATCC 17978 assessed as MIC fold reduction at 8 ug/ml after 18 hrs by microbroth dilution method; type: functional; conditions: dose 8 µg/ml; outline: as §1
Pseudomonas aeruginosa [12] = experiment: Potentiation of cindamycin-induced antibiotic activity against Pseudomonas aeruginosa PAO1 assessed as MIC fold reduction at 8 ug/ml after 18 hrs by microbroth dilution method; type: functional; conditions: dose 8 µg/ml; outline: as §1
Escherichia coli [13] = experiment: Potentiation of pleuromutilin-induced antibiotic activity against Escherichia coli ATCC 25922 assessed as MIC fold reduction at 8 ug/ml after 18 hrs by microbroth dilution method; type: functional; conditions: dose 8 µg/ml
Acinetobacter baumannii [14] = experiment: Potentiation of sulfamethoxazole-induced antibiotic activity against Acinetobacter baumannii ATCC 17978 assessed as MIC fold reduction at 8 ug/ml after 18 hrs by microbroth dilution method; type: functional; conditions: dose 8 µg/ml
Escherichia coli [15] = experiment: Potentiation of sulfamethoxazole-induced antibiotic activity against Escherichia coli ATCC 25922 assessed as MIC fold reduction at 8 ug/ml after 18 hrs by microbroth dilution method; type: functional; conditions: dose 8 µg/ml
Pseudomonas aeruginosa [16] = experiment: Potentiation of cotrimoxazole-induced antibiotic activity against Pseudomonas aeruginosa PAO1 assessed as MIC fold reduction at 8 ug/ml after 18 hrs by microbroth dilution method; type: functional; conditions: dose 8 µg/ml; outline: as §1
Escherichia coli [17] = experiment: Antibacterial activity against Escherichia coli ATCC 25922 assessed as reduction in bacterial growth after 18 hrs by microbroth dilution method; type: functional
Outline: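 CLSI microbroth dilution in MHB. Overnight cultures were adjusted to 0.5 McFarland in saline, diluted 1:50, and inoculated at about 5 × 10^5 CFU/mL. Agents were 2-fold serially diluted and incubated 18 h at 37 °C. MIC is the lowest concentration without visible turbidity, confirmed by absorbance at 590 nm. Medium with and without cells served as controls.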

Pseudomonas aeruginosa [18] = experiment: Potentiation of cefotaxime-induced antibiotic activity against MDR clinical isolate Pseudomonas aeruginosa PA264 assessed as MIC fold reduction at 8 ug/ml after 18 hrs by microbroth dilution method; type: functional, organism-based; conditions: dose 8.0 µg/ml; outline: as §1
Pseudomonas aeruginosa [19] = experiment: Potentiation of ceftazidime-induced antibiotic activity against […] Pseudomonas aeruginosa PAO1 assessed as MIC fold reduction at 8 ug/ml after 18 hrs by microbroth dilution method; type: functional, organism-based; conditions: dose 8.0 µg/ml; outline: as §1
Pseudomonas aeruginosa [20] = experiment: Potentiation of ceftazidime-induced antibiotic activity against MDR clinical isolate Pseudomonas aeruginosa PA264 assessed as MIC fold reduction at 8 ug/ml after 18 hrs by microbroth dilution method; type: functional, organism-based; conditions: dose 8.0 µg/ml; outline: as §1
Pseudomonas aeruginosa [21] = experiment: Antibacterial activity against colistin-resistant clinical isolate Pseudomonas aeruginosa PA101243 assessed as reduction in bacterial growth after 18 hrs by microbroth dilution method; type: functional
Outline: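 Broth microdilution per CLSI in Mueller-Hinton broth (MHB). Overnight cultures were adjusted to 0.5 McFarland in saline, diluted 1:50 in MHB, and added at about 5 × 10^5 CFU/mL final to equal volumes of 2-fold serial dilutions of agent. Incubation was 18 h at 37 °C. MIC was the lowest concentration with no visible turbidity, confirmed by absorbance at 590 nm.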

Pseudomonas aeruginosa [22] = experiment: Antibacterial activity against MDR clinical isolate Pseudomonas aeruginosa PA264 assessed as reduction in bacterial growth after 18 hrs in presence of cefiderocol by microbroth dilution method; type: functional
Outline: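 Checkerboard in MHB. Cefiderocol was 2-fold serially diluted along one axis and the adjuvant along the other. Inoculum was prepared from 0.5 McFarland saline suspensions diluted 1:50 in MHB, giving about 5 × 10^5 CFU/mL final. Plates ran 18 h at 37 °C, with turbidity confirmed at 590 nm. FIC = combination MIC ÷ MIC alone for each agent, and FIC index = sum of both. Interpretation: ≤0.5 synergy, >0.5–4 additive, >4 antagonism.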

Escherichia coli [23] = experiment: Antibacterial activity against Escherichia coli ATCC 25922 assessed as potentiation of cefiderocol antibacterial activity by measuring FIC after 18 hrs by microbroth dilution method; type: functional
Outline: (§2)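 Checkerboard in Mueller-Hinton broth: cefiderocol 2-fold diluted on one axis, adjuvant 2-fold on the other. Overnight cultures were adjusted to 0.5 McFarland in saline, diluted 1:50 in MHB, and inoculated at about 5 × 10^5 CFU/mL. Incubation was 18 h at 37 °C. Turbidity was read visually and confirmed at 590 nm. FIC index = FIC of antibiotic + FIC of adjuvant; ≤0.5 synergy, >4 antagonism.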

Escherichia coli [24] = experiment: Antibacterial activity against Escherichia coli 94393 assessed as potentiation of cefiderocol antibacterial activity by measuring FIC after 18 hrs by microbroth dilution method; type: functional; outline: as §2
Pseudomonas aeruginosa [25] = experiment: Potentiation of moxifloxacin-induced antibiotic activity against Pseudomonas aeruginosa PA263 assessed as MIC fold reduction in ID-CAMHB condition at 8 ug/ml after 18 hrs by microbroth dilution method; type: functional, organism-based; conditions: dose 8.0 µg/ml

NC[C@H]1O[C@H](O[C@H]2[C@H](OCCCCc3cn(-c4ccc(NC(=O)c5cc(Cl)ccc5O)cc4)nn3)[C@@H](O[C@H]3O[C@H](CO)[C@@H](O)[C@H](N)[C@H]3O)[C@H](N)C[C@@H]2N)[C@H](N)C[C@@H]1O
4: fold change (FC) (Acinetobacter baumannii [1]) | fold change (FC) (Pseudomonas aeruginosa [2]) | fold change (FC) (Escherichia coli [3]) | fold change (FC) (Pseudomonas aeruginosa [4]) | fold change (FC) (Acinetobacter baumannii [5]) | fold change (FC) (Escherichia coli [6]) | fold change (FC) (Acinetobacter baumannii [7]) | fold change (FC) (Escherichia coli [8]) | fold change (FC) (Acinetobacter baumannii [9]) | fold change (FC) (Acinetobacter baumannii [10]) | fold change (FC) (Acinetobacter baumannii [11]) | fold change (FC) (Pseudomonas aeruginosa [12]) | fold change (FC) (Escherichia coli [13]) | fold change (FC) (Acinetobacter baumannii [14]) | fold change (FC) (Escherichia coli [15]) | fold change (FC) (Pseudomonas aeruginosa [16])
> 128 µg/mL: MIC (Escherichia coli [17]) | MIC (Pseudomonas aeruginosa [21])
0.125 µg/mL: MIC (Pseudomonas aeruginosa [22])
0.25: FIC (Escherichia coli [24])
active: Activity (Pseudomonas aeruginosa [18]) | Activity (Pseudomonas aeruginosa [19]) | Activity (Pseudomonas aeruginosa [20]) | Activity (Pseudomonas aeruginosa [25])
0.5: FIC (Escherichia coli [23])
